In ChEMBL document CHEMBL1139340, “Synthesis, radiosynthesis, and biological evaluation of carbon-11 and fluorine-18 labeled reboxetine analogues: potential positron emission tomography radioligands for in vivo imaging of the norepinephrine transporter” (J Med Chem, 2009):

What was measured:
[1] = Ratio of drug uptake in pons to caudate of anesthetized rhesus monkey at 15 to 20 mCi after 85 mins postinjection by microPET; format: ADME, organism-based, Macaca mulatta; settings: in vivo
Procedure, shortened: (§1)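 Anesthetized adult male rhesus monkeys scanned on a microPET P4 after 15–20 mCi of the 11C radioligand; emission collected continuously for 125 min, binned, time-activity curves from manually drawn anatomical ROIs; regional uptake divided by caudate uptake (caudate as NET-poor reference) at 85 min postinjection, at baseline.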

[2] = Ratio of drug uptake in midbrain to caudate of anesthetized rhesus monkey at 15 to 20 mCi after 85 mins postinjection by microPET; format: ADME, organism-based, Macaca mulatta; settings: in vivo
Procedure, shortened: (§2)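 Anesthetized adult male rhesus monkeys given 15–20 mCi of the ¹¹C tracer, alone or after desipramine (0.125 or 0.25 mg/kg) 40 min beforehand. MicroPET emission collected continuously for 125 min and binned. ROIs drawn manually on anatomical landmarks to give time-activity curves. Region-to-caudate uptake ratio taken at 85 min postinjection.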

[3] = Ratio of drug uptake in thalamus to caudate of awaken rhesus monkey at 15 to 20 mCi after by PET method; format: ADME, Macaca mulatta; settings: in vivo
Procedure, shortened: (§3)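 Awake rhesus monkeys imaged on a high-resolution research tomograph (HRRT) for 120 min after radioligand injection; images coregistered with composite MRI to define regions; time-activity curves generated and highest ratio of regional uptake to caudate uptake taken.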

[4] = Ratio of drug uptake in thalamus to caudate of anesthetized rhesus monkey at 15 to 20 mCi after 85 mins postinjection by microPET; format: ADME, organism-based, Macaca mulatta; settings: in vivo; procedure, shortened: as §1
[5] = Ratio of drug uptake in cerebellum to caudate of anesthetized rhesus monkey at 15 to 20 mCi after 85 mins postinjection by microPET; format: ADME, organism-based, Macaca mulatta; settings: in vivo; procedure, shortened: as §2
[6] = Ratio of drug uptake in cerebellum to caudate of anesthetized rhesus monkey at 15 to 20 mCi pretreated with 0.125 mg/kg desipramine by microPET; format: ADME, organism-based, Macaca mulatta; set-up: dose 0.125 mg/kg; settings: in vivo
Procedure, shortened: (§4)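 Anesthetized adult male rhesus monkeys imaged on a microPET P4 system after injection of 15–20 mCi of the 11C-labeled radioligand. Desipramine was given 40 min before radiotracer injection. Emission data were collected continuously for 125 min and binned. ROIs were drawn manually on anatomical landmarks in the reconstructed images. The ratio of region-of-interest to caudate uptake was taken from time-activity curves at 85 min postinjection.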

[7] = Ratio of drug uptake in thalamus to caudate of anesthetized rhesus monkey at 15 to 20 mCi pretreated with 0.125 mg/kg desipramine by microPET; format: ADME, organism-based, Macaca mulatta; set-up: dose 0.125 mg/kg; settings: in vivo; procedure, shortened: as §4
[8] = Ratio of drug uptake in cerebellum to caudate of awaken rhesus monkey at 15 to 20 mCi after by PET method; format: ADME, tissue-based, Macaca mulatta; settings: in vivo
Procedure, shortened: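 Awake rhesus monkeys imaged on a high-resolution research tomograph for 120 min after injection of the ¹¹C tracer. Images coregistered with composite MRI to define regions of interest. Highest cerebellum-to-caudate uptake ratio read from the time-activity curves.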

[9] = Ratio of drug uptake in midbrain to caudate of anesthetized rhesus monkey at 15 to 20 mCi pretreated with 0.125 mg/kg desipramine by microPET; format: ADME, organism-based, Macaca mulatta; set-up: dose 0.125 mg/kg; settings: in vivo; procedure, shortened: as §4
[10] = Ratio of drug uptake in pons to caudate of awaken rhesus monkey at 15 to 20 mCi after by PET method; format: ADME, Macaca mulatta; settings: in vivo; procedure, shortened: as §3
[11] = Ratio of drug uptake in midbrain to caudate of awaken rhesus monkey at 15 to 20 mCi after by PET method; format: ADME, Macaca mulatta; settings: in vivo; procedure, shortened: as §3
[12] = Ratio of drug uptake in pons to caudate of anesthetized rhesus monkey at 15 to 20 mCi pretreated with 0.125 mg/kg desipramine by microPET; format: ADME, organism-based, Macaca mulatta; set-up: dose 0.125 mg/kg; settings: in vivo; procedure, shortened: as §4
[13] = molecular target: Sodium-dependent noradrenaline transporter (Homo sapiens, UniProt P23975); assay: Displacement of [3H]nisoxetine from human NET receptor expressed in HEK293 cells; format: cell-based
[14] = molecular target: Sodium-dependent dopamine transporter (Homo sapiens, UniProt Q01959); assay: Displacement of [125I]RTI-55 from human DAT receptor expressed in canine kidney cells; format: cell-based
Procedure, shortened: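 Competition binding against [¹²⁵I]RTI-55 in canine kidney cells stably transfected with human DAT. Ki in nM, geometric mean ± SD of at least three separate experiments, each run in triplicate.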

[15] = Lipophilicity, log P at pH 7.4; format: physicochemical; settings: buffer
Procedure, shortened: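 Radiotracer (~5–10 μCi) in 2 mL 1-octanol plus 2 mL 0.02 M sodium phosphate buffer, pH 7.4. Vortexed 10 min at room temperature, centrifuged 5 min. 0.5 mL of each layer gamma-counted and decay corrected. log P = log(octanol counts/buffer counts), done three times and averaged.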

Homo sapiens [16] = organism: Homo sapiens; assay: Selectivity for human NET over human SERT
Procedure, shortened: (§5)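 Competition binding in stably transfected cells expressing human transporters: NET vs [3H]nisoxetine and SERT vs [3H]citalopram in HEK-293 cells; DAT vs [125I]RTI-55 in canine kidney cells. Ki as geometric mean of at least three experiments in triplicate; selectivity as ratio of SERT or DAT Ki to NET Ki.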

[17] = molecular target: Sodium-dependent serotonin transporter (Homo sapiens, UniProt P31645); assay: Displacement of [3H]citalopram from human SERT receptor expressed in HEK293 cells; format: cell-based
Procedure, shortened: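 Competition binding against [³H]citalopram in HEK-293 cells stably transfected with human SERT. Ki in nM, geometric mean ± SD of at least three separate experiments, each run in triplicate.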

Homo sapiens [18] = organism: Homo sapiens; assay: Selectivity for human NET over human DAT; procedure, shortened: as §5

Sequence of Sodium-dependent serotonin transporter (P31645 whole entry): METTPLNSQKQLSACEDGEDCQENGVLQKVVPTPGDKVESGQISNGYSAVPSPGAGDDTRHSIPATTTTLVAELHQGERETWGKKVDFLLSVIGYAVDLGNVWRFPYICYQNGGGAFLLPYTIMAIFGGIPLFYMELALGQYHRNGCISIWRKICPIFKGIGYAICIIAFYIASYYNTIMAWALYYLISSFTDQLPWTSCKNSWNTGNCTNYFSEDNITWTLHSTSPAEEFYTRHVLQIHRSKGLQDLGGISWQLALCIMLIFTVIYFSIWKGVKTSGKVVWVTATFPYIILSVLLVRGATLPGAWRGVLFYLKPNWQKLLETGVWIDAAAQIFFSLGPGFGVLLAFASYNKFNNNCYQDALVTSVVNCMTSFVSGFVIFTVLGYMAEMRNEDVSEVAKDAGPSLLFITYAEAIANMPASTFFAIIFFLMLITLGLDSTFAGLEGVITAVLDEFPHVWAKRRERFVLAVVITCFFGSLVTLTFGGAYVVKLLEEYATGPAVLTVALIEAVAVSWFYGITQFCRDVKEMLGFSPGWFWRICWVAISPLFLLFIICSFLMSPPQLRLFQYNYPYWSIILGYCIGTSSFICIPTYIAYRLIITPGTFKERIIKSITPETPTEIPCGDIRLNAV
Sequence of Sodium-dependent noradrenaline transporter (P23975 whole entry): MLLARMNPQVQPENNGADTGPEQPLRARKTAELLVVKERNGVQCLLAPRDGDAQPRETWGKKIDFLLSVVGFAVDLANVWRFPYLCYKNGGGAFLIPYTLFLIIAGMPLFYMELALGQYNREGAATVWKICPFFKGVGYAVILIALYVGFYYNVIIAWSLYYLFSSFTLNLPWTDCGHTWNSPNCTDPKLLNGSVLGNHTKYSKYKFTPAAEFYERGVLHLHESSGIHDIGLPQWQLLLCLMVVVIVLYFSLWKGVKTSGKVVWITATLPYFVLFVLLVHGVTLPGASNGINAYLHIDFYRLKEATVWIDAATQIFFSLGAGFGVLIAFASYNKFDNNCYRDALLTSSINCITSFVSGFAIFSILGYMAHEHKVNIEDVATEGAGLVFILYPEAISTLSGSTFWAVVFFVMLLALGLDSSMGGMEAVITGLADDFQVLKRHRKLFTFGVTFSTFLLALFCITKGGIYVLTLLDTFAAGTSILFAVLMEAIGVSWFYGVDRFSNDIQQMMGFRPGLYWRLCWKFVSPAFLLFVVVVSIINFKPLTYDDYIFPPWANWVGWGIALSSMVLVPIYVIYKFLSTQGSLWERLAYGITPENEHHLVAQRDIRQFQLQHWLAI
Sequence of Sodium-dependent dopamine transporter (Q01959 whole entry): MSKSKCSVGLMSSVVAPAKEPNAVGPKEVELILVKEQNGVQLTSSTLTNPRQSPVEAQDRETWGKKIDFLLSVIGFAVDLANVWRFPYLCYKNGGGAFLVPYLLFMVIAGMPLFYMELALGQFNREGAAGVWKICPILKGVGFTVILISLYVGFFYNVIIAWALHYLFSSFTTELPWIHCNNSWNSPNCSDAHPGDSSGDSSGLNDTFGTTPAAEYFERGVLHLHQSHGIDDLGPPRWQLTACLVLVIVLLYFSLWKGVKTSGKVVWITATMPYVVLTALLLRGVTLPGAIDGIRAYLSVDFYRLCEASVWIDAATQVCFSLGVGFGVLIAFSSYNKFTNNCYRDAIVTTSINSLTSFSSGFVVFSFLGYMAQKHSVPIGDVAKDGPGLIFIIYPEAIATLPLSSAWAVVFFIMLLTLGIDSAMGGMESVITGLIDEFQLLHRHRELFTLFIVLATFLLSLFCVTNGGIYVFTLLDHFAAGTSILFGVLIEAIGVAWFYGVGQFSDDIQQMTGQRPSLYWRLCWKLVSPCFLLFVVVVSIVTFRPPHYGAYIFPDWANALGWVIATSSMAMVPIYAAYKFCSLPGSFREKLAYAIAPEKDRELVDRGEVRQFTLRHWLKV

SMILES	Ratio [1]	Ratio [2]	Ratio [3]	Ratio [4]	Ratio [5]	Ratio [6]	Ratio [7]	Ratio [8]	Ratio [9]	Ratio [10]	Ratio [11]	Ratio [12]	Ki [13] [µM]	Ki [14] [µM]	logD [15]	Ratio Ki (Homo sapiens [16])	Ki [17] [µM]	Ratio Ki (Homo sapiens [18])
[11CH3]c1ccccc1S[C@@H](c1ccccc1)[C@@H]1CNCCO1	1.27	1.33	1.15	1.34	1.05	0.81	1.02	0.95	1.09	1	1	0.98	–	–	–	–	–	–
Cc1ccccc1S[C@@H](c1ccccc1)[C@@H]1CNCCO1	–	–	–	–	–	–	–	–	–	–	–	–	0.0003	0.275	2.47	49	0.0148	917
FCCc1ccccc1O[C@@H](c1ccccc1)[C@@H]1CNCCO1	–	–	–	–	–	–	–	–	–	–	–	–	0.00314	> 6	2	137	0.43	> 2000
FCCCc1ccccc1O[C@@H](c1ccccc1)[C@@H]1CNCCO1	–	–	–	–	–	–	–	–	–	–	–	–	0.00368	> 6	2.29	126	0.463	> 2000
